Reference: ChEMBL document CHEMBL3526003, “Pharmacokinetics of the monohydroxy derivative of oxcarbazepine and its enantiomers after a single intravenous dose given as racemate compared with a single oral dose of oxcarbazepine” (Drug Metab Dispos, 2011)

Legend:
[1] = Drug excretion in human urine assessed as total amount of drug eliminated treated with oxcarbazepine at 300 mg, po administered as one-film coated tablet by high-performance liquid chromatography; assay type: ADME, organism-based; conditions: read-out: Ae
Outline: (§1)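 300 mg oral tablet given to 12 healthy adults. Urine was collected in fractions up to 72 h and kept at 2–8 °C, then frozen at -20 °C. Analytes were measured by HPLC before and after β-glucuronidase hydrolysis (pH 6.7, 37 °C, about 15 h). Renal clearance was Ae/plasma AUC. Urinary terminal half-life came from log-linear slopes between 4–18 h and 40–64 h.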

[2] = Terminal half life in human urine treated with monohydroxy derivative of OXC at 250 mg, iv administered as infusion over 30 mins by high-performance liquid chromatography; assay type: ADME, organism-based; conditions: read-out: beta t1/2 (converted)
Outline: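 250 mg racemic MHD infused intravenously over 30 min to 12 healthy adults. Plasma was drawn at 0 to 30 min and up to 72 h, and urine was fractionated to 72 h. Enantioselective HPLC was used. Renal clearance was Ae/AUC; Vss was CL_T·MRT (AUMC/AUC). Urinary half-life came from log-linear slopes between 4–18 h and 40–64 h.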

[3] = Terminal half life in human urine treated with oxcarbazepine at 300 mg, po administered as one-film coated tablet by high-performance liquid chromatography; assay type: ADME, organism-based; conditions: read-out: beta t1/2 (converted); outline: as §1
[4] = Cmax in human treated with monohydroxy derivative of OXC at 250 mg, iv administered as infusion over 30 mins by high-performance liquid chromatography; assay type: ADME, organism-based; design: dose 250 mg, route intravenous; conditions: in vivo
Outline: (§2)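 Healthy adults (6 male, 6 female) in an open randomized two-way crossover with at least one week washout. Venous heparinized plasma was sampled at 0, 5, 10, 15, 20, 25 and 30 min and at 1-72 h after the start of infusion, and stored at -80 C. Analytes were measured by non-enantioselective and enantioselective HPLC. Tmax is the observed time of peak concentration, reported as a median.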

[5] = Cmax in human at 300 mg, po administered as one-film coated tablet by high-performance liquid chromatography; assay type: ADME, organism-based; design: dose 300 mg, route oral; conditions: in vivo
Outline: (§3)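 Healthy adults (6 male, 6 female), single 300 mg film-coated tablet by mouth, fasting, in a randomized two-way crossover with at least one week of washout. Venous heparinized blood was drawn at 0–72 h. Plasma was separated at 2200 g and stored at -80 °C. Non-enantioselective and enantioselective HPLC were used. Cmax/tmax were the observed peak; AUC was by linear trapezoidal rule.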

[6] = Tmax in human at 300 mg, po administered as one-film coated tablet by high-performance liquid chromatography; assay type: ADME, organism-based; conditions: in vivo; outline: as §3
[7] = Tmax in human treated with monohydroxy derivative of OXC at 250 mg, iv administered as infusion over 30 mins by high-performance liquid chromatography; assay type: ADME, organism-based; conditions: in vivo; outline: as §2
[8] = Oral bioavailability in human at 300 mg administered as one-film coated tablet by non-enantiospecific assay based high-performance liquid chromatography; assay type: ADME, organism-based; conditions: in vivo
Outline: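 Crossover of 12 healthy adults: 250 mg racemic MHD infused intravenously over 30 min versus a 300 mg oral tablet, with at least one week of washout. Plasma MHD was measured by non-enantioselective HPLC-UV at 210 nm after C18 solid-phase extraction (LOQ 0.1 µmol/L). Bioavailability f was the dose-corrected ratio of oral to intravenous AUC.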

[9] = system: Plasma; assay: Drug level in human plasma at 400 mg, po; assay type: ADME, cell-free
[10] = AUC in human at 300 mg, po administered as one-film coated tablet by high-performance liquid chromatography; assay type: ADME, organism-based; conditions: plasma; outline: as §3
[11] = Cmax in human treated with oxcarbazepine at 300 mg, po administered as one-film coated tablet by high-performance liquid chromatography; assay type: ADME, organism-based; design: dose 300 mg, route oral; conditions: in vivo; outline: as §3
[12] = Tmax in human treated with oxcarbazepine at 300 mg, po administered as one-film coated tablet by high-performance liquid chromatography; assay type: ADME, organism-based; conditions: in vivo
Outline: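 Healthy adults (6 male, 6 female) took a single dose under fasting conditions in an open randomized two-way crossover with at least one week washout. Heparinized plasma was sampled at 0, 1, 2, 3, 4, 6, 8, 10, 24, 32, 48, 56 and 72 h, and stored at -80 C. Analytes were measured by HPLC (UV 210 nm for MHD). Cmax and Tmax are the highest observed concentration and its time relative to dosing.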

| Compound | dose excreted [1] [%] | half-life [2] [h] | half-life [3] [h] | Cmax [4] [nM] | Cmax [5] [nM] | Tmax [6] [h] | Tmax [7] [h] | bioavailability [8] [%] | Drug uptake [9] [%] | AUC [10] [µM·h] | Cmax [11] [nM] | Tmax [12] [h] |
| --- | --- | --- | --- | --- | --- | --- | --- | --- | --- | --- | --- | --- |
| NC(=O)N1c2ccccc2C[C@@H](O[C@@H]2O[C@H](C(=O)O)[C@@H](O)[C@H](O)[C@H]2O)c2ccccc21 | 5.62 | 14.2 | 10.3 |  |  |  |  |  |  |  |  |  |
| NC(=O)N1c2ccccc2CC(=O)c2ccccc21 [OXCARBAZEPINE] |  |  |  | 80 | 2000 | 1 | 0.5 | 99 | 2 | 6.8 |  |  |
| NC(=O)N1c2ccccc2[C@@H](O)[C@H](O)c2ccccc21 | 2.7 |  |  | 240 |  |  | 8 |  |  |  | 200 | 24 |
| NC(=O)N1c2ccccc2C[C@H](O[C@@H]2O[C@H](C(=O)O)[C@@H](O)[C@H](O)[C@H]2O)c2ccccc21 | 38.8 | 9.9 | 10.8 |  |  |  |  |  |  |  |  |  |
